Measurements taken from PubChem BioAssay AID504676 (Southern Research Specialized Biocontainment Screening …, 2011).

Test system: E. coli EV36 K1 capsule, T7 phage lysis, OD600
Test: T7 phage lysis sensitisation by capsule loss, dose response, selectivity assay for bacterial capsule biogenesis inhibitor project, EV36 K1:K-12 hybrid, OD600, set 3 (AID 504676)
Procedure, shortened: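 Assay system: E. coli EV36 K1/K-12 hybrid bacteria; Medium: LB growth medium; Reagent: T7 bacteriophage infection; Incubation: 1.5 h pre-phage plus 3 h post-infection, 37 °C; Measured by: absorbance at 600 nm before infection and 3 h post-infection; Replicates: quadruplicate wells for each concentration.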

SMILES	IC50 [µM]
COc1ccc2nc(NC(=O)c3cccs3)sc2c1	5.9
COc1ccc2nc(NC(=O)c3ccco3)sc2c1	22.9
